Active and inactive are the calls of the source. No cut-off for these calls is given here.
Experiments:
HEK-293T [1] = test: Cytotoxicity against human HEK293T cells co-transfected with Gal4-fused human Nurr1 LBD and pFR-Luc/pRL-SV40 assessed as decrease in renilla luciferase activity at 100 uM incubated for 16 hrs by Dual-Glo luciferase assay relative to control
[2] = target: Nuclear receptor subfamily 4 group A member 2 (Rattus norvegicus) (UniProt Q07917); test: Agonist activity at Nurr1 in rat N27 cells assessed as increase in TH mRNA expression level at 30 to 100 uM incubated for 16 hrs by qPCR analysis; format: cell-based; settings: filed as agonist, dose 30-100 µM
Chain of Nuclear receptor subfamily 4 group A member 2 (Rattus norvegicus) (Q07917 whole entry): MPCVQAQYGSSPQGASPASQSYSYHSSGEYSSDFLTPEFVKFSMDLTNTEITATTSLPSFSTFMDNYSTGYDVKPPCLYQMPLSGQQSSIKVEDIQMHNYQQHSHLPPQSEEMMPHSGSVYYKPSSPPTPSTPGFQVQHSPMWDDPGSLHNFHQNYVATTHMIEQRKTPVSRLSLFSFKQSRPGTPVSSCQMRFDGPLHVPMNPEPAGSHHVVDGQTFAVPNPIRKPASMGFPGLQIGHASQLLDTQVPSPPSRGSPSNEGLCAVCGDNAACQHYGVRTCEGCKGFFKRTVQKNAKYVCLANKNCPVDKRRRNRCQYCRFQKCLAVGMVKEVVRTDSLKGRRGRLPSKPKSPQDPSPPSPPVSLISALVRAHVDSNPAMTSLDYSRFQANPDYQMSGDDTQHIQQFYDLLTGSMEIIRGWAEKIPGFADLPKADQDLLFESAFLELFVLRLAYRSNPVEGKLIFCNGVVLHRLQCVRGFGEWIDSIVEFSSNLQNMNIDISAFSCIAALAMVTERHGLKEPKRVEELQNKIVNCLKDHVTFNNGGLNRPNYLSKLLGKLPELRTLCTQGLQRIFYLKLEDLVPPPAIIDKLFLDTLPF
In short: (§1)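 Rat N27 dopaminergic cells in RPMI 1640 with 10% FCS, switched to 0.2% FCS 7 h after seeding and held 24 h more. Stimulated 16 h with compound in 0.1% DMSO, with 0.1% DMSO as vehicle control. Total RNA was heat-linearized at 65 °C before reverse transcription. SYBR green qPCR ran 40 cycles with a melt curve. Target mRNA normalized to GAPDH by ΔCt, expressed relative to vehicle.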

[3] = target: Nuclear receptor subfamily 4 group A member 2 (Rattus norvegicus) (UniProt Q07917); test: Agonist activity at Nurr1 in rat N27 cells assessed as increase in VMAT mRNA expression level at 30 to 100 uM incubated for 16 hrs by qPCR analysis; format: cell-based; settings: filed as agonist, dose 30-100 µM
In short: as §1

[4] = target: Nuclear receptor subfamily 4 group A member 2 (Rattus norvegicus) (UniProt Q07917); test: Agonist activity at Nurr1 in rat N27 cells assessed as increase in SOD1 mRNA expression level at 30 to 100 uM incubated for 16 hrs by qPCR analysis; format: cell-based; settings: filed as agonist, dose 30-100 µM
In short: as §1

[5] = target: Nuclear receptor subfamily 4 group A member 2 (Rattus norvegicus) (UniProt Q07917); test: Agonist activity at Nurr1 in rat N27 cells assessed as increase in SOD2 mRNA expression level at 30 to 100 uM incubated for 16 hrs by qPCR analysis; format: cell-based; settings: filed as agonist, dose 30-100 µM
In short: as §1

[6] = target: T1, Nuclear receptor subfamily 4 group A member 2 (Homo sapiens, UniProt P43354); test: Agonist activity at Gal4-fused human Nurr1 LBD transfected in human HEK293T cells co-transfected with pFR-Luc/pRL-SV40 assessed as activation of luciferase activity incubated for 16 hrs by Dual-Glo luciferase assay
T1 sequence (P43354 whole entry, the tested form may be a part): as the sequence (Q07917 whole entry) above, with S131T, R182P, D354E counted along it

[7] = target: T1, Nuclear receptor subfamily 4 group A member 2; test: Binding affinity to Nurr1 LBD (unknown origin) assessed as dissociation constant by Isothermal titration calorimetry
HEK293T [8] = test: (§2) Agonist activity at Nurr1 LBD (unknown origin) transfected in human HEK293T cells co-transfected with pFR-Luc/pRL-SV40 assessed as maximum activation of luciferase activity at 1 uM incubated for 16 hrs in presence of 5-Chloro-N-{5-chloro-2-[2-(dimethylamino)ethoxy]phenyl}-1H-indole-6-carboxamide by Gal4 hybrid reporter gene assay relative to control; format: cell-based; settings: filed as agonist
In short: (§3)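 Gal4–Nurr1 LBD hybrid reporter assay in HEK293T cells (DMEM high glucose, 10% FCS, 37 °C, 5% CO2), transiently transfected with pFA-CMV-hNurr1-LBD, pFR-Luc reporter and pRL-SV40 control. Treatment began 5 h after transfection, 16 h in Opti-MEM with 0.1% DMSO, read by dual luciferase. Firefly/Renilla ratio ×1000 gave RLU; fold activation taken vs untreated control. At least three independent experiments, each in duplicate.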

HEK293T [9] = test: as §2, with “7-Chloro-N-{5-chloro-2-[2-(dimethylamino)ethoxy]phenyl}quinolin-4-amine” for “5-Chloro-N-{5-chloro-2-[2-(dimethylamino)ethoxy]phenyl}-1H-indole-6-carboxamide”; format: cell-based; settings: filed as agonist
In short: as §3

[10] = target: T1, Nuclear receptor subfamily 4 group A member 2; test: Binding affinity to Nurr1 LBD (unknown origin) at 200 uM by Isothermal titration calorimetry
HEK-293T [11] = test: Cytotoxicity against human HEK293T cells assessed as reduction in cell viability at 100 uM incubated for 24 hrs by WST-8 assay; format: toxicity, cell-based
In short: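 HEK293T cells were seeded on collagen G-coated wells, 10,000 per well, and after 24 h exposed to compound in Opti-MEM with 0.1% DMSO for 24 h; 0.1% DMSO alone served as untreated control. Metabolic activity was read by WST-8 (10%, 4 h) absorbance at 450 nm. Four biologically independent repeats.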

[12] = Glutathione reactivity at pH 7.4 assessed as compound remaining at 125 uM incubated upto 24 hrs by LC-UV-ESI-MS analysis; format: physicochemical; settings: pH 7.4, 24 h
In short: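 Compound (125 μM final) was shaken at 37 °C with 2.5 mM glutathione in PBS pH 7.4 (1% DMSO final). Aliquots at 0, 6, 18 and 24 h were diluted in mobile phase containing an internal standard. They were analyzed by reversed-phase LC with UV at 254 nm and positive ESI-MS in SIM mode. AUC was corrected to the internal standard. Run three times.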

SMILES	Activity (HEK-293T [1])	other results
NCCc1c[nH]c2ccc(F)cc12	Non-Toxic	
CN1CCC(CNC(=O)c2cc3[nH]ccc3cc2Cl)(c2ccccc2)CC1	Non-Toxic	
CN(C)C(CN)c1ccc(F)cc1 (stereo not given)	Non-Toxic	
CC(C)CN1CCC(NC(=O)c2cc3[nH]ccc3cc2Cl)CC1	Non-Toxic	
Clc1ccc2[nH]ccc2c1		Activity [2]: Dose-Dependent Effect; Activity [3]: Dose-Dependent Effect; Activity [4]: Dose-Dependent Effect; Activity [5]: Dose-Dependent Effect; EC50 [6]: 40 µM
CC(C)CN1CCC(N)CC1	Non-Toxic	
CCCCN1CCC(CNC(=O)c2cc3[nH]ccc3cc2Cl)C1 (stereo not given)	Non-Toxic	Kd [7]: 16 µM; EC50 [6]: 28 µM
NCc1ccc2[nH]ncc2c1	Non-Toxic	
CCN1CCN(c2ccc(Cl)cc2NC(=O)c2cc3[nH]ccc3cc2Cl)CC1	Non-Toxic	
Nc1cc(CNC(=O)c2cc3[nH]ccc3cc2Cl)cc(C(F)(F)F)c1	Toxic	
C#CCOc1cccc(-c2ccc(NC(=O)C3=C(C(=O)O)CCC3)c(F)c2)c1		Emax (HEK293T [8]): 134%; Emax (HEK293T [9]): 177%
CN(C)C(CNC(=O)c1cc2[nH]ccc2cc1Cl)c1ccc(F)cc1 (stereo not given)	Non-Toxic	
O=C(NCc1ccc2[nH]ncc2c1)c1cc2[nH]ccc2cc1Cl	Toxic	
CC(C)N1CCC(NC(=O)c2cc3[nH]ccc3cc2Cl)CC1	Non-Toxic	Activity [10]: inactive; Activity (HEK-293T [11]): Non-Toxic
CN1CCC(CN)(c2ccccc2)CC1	Non-Toxic	
O=C(NCCNC1CCCCC1)c1cc2[nH]ccc2cc1Cl	Non-Toxic	
O=C(NCC1CCN(Cc2ccccc2)CC1)c1cc2[nH]ccc2cc1Cl	Non-Toxic	
O=C(NCCC12CCCN1CCC2)c1cc2[nH]ccc2cc1Cl	Non-Toxic	
NCCC12CCCN1CCC2	Non-Toxic	
CC1CCN(CCCN)CC1	Non-Toxic	
CN(C)CCc1ccc(CN)cc1	Non-Toxic	
CC1CCN(CCCNC(=O)c2cc3[nH]ccc3cc2Cl)CC1	Non-Toxic	Activity [10]: inactive; Activity (HEK-293T [11]): Non-Toxic
CN1CCC(Nc2ccccc2N)CC1	Toxic	
CCN(CC)CC1CCCCC1NC(=O)c1cc2[nH]ccc2cc1Cl (stereo not given)	Non-Toxic	
CN(C)Cc1ccccc1CNC(=O)c1cc2[nH]ccc2cc1Cl	Non-Toxic	
CN(C)CCOc1ccc(Cl)cc1NC(=O)c1cc2c(ccn2C)cc1Cl		Kd [7]: 1 µM; EC50 [6]: 16 µM

SMILES	Activity (HEK-293T [1])	other results
O=C(Nc1ccccc1NCCCn1ccnc1)c1cc2[nH]ccc2cc1Cl	Non-Toxic	
CN(C)CCOc1ccc(Cl)cc1N	Non-Toxic	
O=C(NCCN1CCC2CCCCC2C1)c1cc2[nH]ccc2cc1Cl (stereo not given)	Non-Toxic	Activity (HEK-293T [11]): Non-Toxic; Kd [7]: 3.2 µM; EC50 [6]: 12 µM
CC(C)N1CCC(N)CC1	Non-Toxic	
O=C(NCc1ccc2cc[nH]c2c1)c1cc2[nH]ccc2cc1Cl	Non-Toxic	
NCc1ccc2cc[nH]c2c1	Non-Toxic	
CCN1CCN(c2ccc(Cl)cc2N)CC1	Non-Toxic	
O=C(NCCc1c[nH]c2ccc(F)cc12)c1cc2[nH]ccc2cc1Cl	Toxic	
NCc1cc(N)cc(C(F)(F)F)c1	Non-Toxic	
CN(C)CCOc1ccc(Cl)cc1NC(=O)c1cc2[nH]ccc2cc1Cl	Non-Toxic	Activity (HEK-293T [11]): Non-Toxic; Stability [12]: Stable
NC1CCC(CC2CCC(NC(=O)c3cc4[nH]ccc4cc3Cl)CC2)CC1 (stereo not given)	Toxic	
CCN(CC)C1CCC(NC(=O)c2cc3[nH]ccc3cc2Cl)CC1 (stereo not given)	Non-Toxic	Activity [10]: inactive; Activity (HEK-293T [11]): Non-Toxic
CN(C)Cc1ccccc1CN	Non-Toxic	
NC(=O)CC1(N)CCCCC1	Non-Toxic	
NCCN1CCC2CCCCC2C1 (stereo not given)	Non-Toxic	
NC1CCC(CC2CCC(N)CC2)CC1 (stereo not given)	Non-Toxic	
NC(=O)CC1(NC(=O)c2cc3[nH]ccc3cc2Cl)CCCCC1	Non-Toxic	
CCN(CC)CC1CCCCC1N (stereo not given)	Toxic	
Nc1ccccc1NCCCn1ccnc1	Non-Toxic	
CN(C)CCc1ccc(CNC(=O)c2cc3[nH]ccc3cc2Cl)cc1	Non-Toxic	
NCCNC1CCCCC1	Non-Toxic	
CCCCN1CCC(CN)C1 (stereo not given)	Non-Toxic	
CN1CCC(Nc2ccccc2NC(=O)c2cc3[nH]ccc3cc2Cl)CC1	Non-Toxic	
NCC1CCN(Cc2ccccc2)CC1	Non-Toxic	
CCN(CC)C1CCC(N)CC1 (stereo not given)	Non-Toxic	

Source: ChEMBL document CHEMBL5365527, “Structure-Guided Design of Nurr1 Agonists Derived from the Natural Ligand Dihydroxyindole” (J Med Chem, 2023)
